The text below walks through data of ChEMBL document CHEMBL3621119, “Synthesis and Biological Evaluation of Manassantin Analogues for Hypoxia-Inducible Factor 1α Inhibition” (J Med Chem, 2015).

Data set [1] can be described thus: Cytotoxicity against human HEK293T cells assessed as survival rate at 10 uM after 24 hrs by MTT assay. It is filed as cell-based, HEK-293T. Conditions: read-out: Survival. The gist of the method:
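HEK-293T cells seeded at 1×10^4 cells/well and grown 24 h, then exposed under hypoxia for 24 h to serially diluted compounds (0.005–10 μM). MTT added and incubated 4 h at 37 °C. Formazan dissolved in DMSO, absorbance read at 540 nm. Survival expressed as % of cells. Three independent experiments.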
On the technique in general: Tetrazolium dyes change colour on reduction, which living cells bring about.

In data set [2] the target is T1, Hypoxia inducible factors; HIF-1-alpha, HIF-2-alpha (Homo sapiens, UniProt Q16665+Q99814). The data set can be described thus: Inhibition of HIF1 in human HEK293T cells transfected with pGL3-5HRE-VEGF and pRL-SV40 after 24 hrs by dual luciferase reporter assay relative to normoxic condition. It is filed as cell-based. Set-up: concentration or dose not given beside the values. As to conditions: HEK-293T, concentration not given here. For orientation: A reporter such as luciferase makes a cellular process visible.

In data set [3] the target is T1, Hypoxia inducible factors; HIF-1-alpha, HIF-2-alpha. Nature of the data set: Inhibition of HIF1 in human HEK293T cells transfected with pGL3-5HRE-VEGF and pRL-SV40 after 24 hrs by dual luciferase reporter assay. The data set is classed as cell-based. As to conditions: hek-293t. The gist of the method: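 HEK-293T cells seeded at 5×10^3/well, attached 24 h, then co-transfected with pGL3-5HRE-VEGF firefly luciferase reporter (five HRE copies from human VEGF promoter) and pRL-SV40 Renilla plasmid. Serially diluted compounds applied under 1% O2 for 24 h post-transfection. Dual-Glo read-out, firefly then Renilla luminescence, each after 10 min; firefly normalized to Renilla (RLU). Three independent experiments, mean ± SD.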

Data set [4] concerns the target Hypoxia-inducible factor 1-alpha (Homo sapiens) (UniProt Q16665). Nature of the data set: Inhibition of HIF1alpha in human HEK293T cells assessed as decrease of Cdk6 expression under hypoxic condition at 1 uM after 24 hrs by Western blot analysis. Conditions: HEK-293T. It is filed as cell-based. The gist of the method:
(§1)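 HEK-293T cells held under hypoxia (1% O2) or normoxia for 24 h with or without 1 μM compound. Total protein lysates run on SDS-PAGE, transferred to nitrocellulose, blocked in 5% skim milk/TBS-0.1% Tween-20. Probed overnight at 4 °C with primary antibodies (HIF-1α, HIF-1β, Cdk6), then HRP secondary. Chemiluminescent detection, β-actin as loading control.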
(In western blotting, separated proteins are transferred to a membrane and probed.)

Data set [5] concerns the target Aryl hydrocarbon receptor nuclear translocator (Homo sapiens) (UniProt P27540). Nature of the data set: Inhibition of HIF1beta in HEK293T cells under hypoxic condition at 1 uM after 24 hrs by Western blot analysis. As to conditions: HEK-293T. The data set is classed as cell-based. Put shortly:
as §1

For data set [6], the target named is Hypoxia-inducible factor 1-alpha (Homo sapiens) (UniProt Q16665). The data set can be described thus: Inhibition of HIF-1 alpha in human HEK293T cells under hypoxic condition at 1 uM after 24 hrs by Western blot analysis. It is filed as cell-based. Conditions: HEK-293T. Put shortly:
as §1

Data set [7] shares this target. Nature of the data set: Inhibition of HIF1alpha in human HEK293T cells assessed as decrease of VEGF mRNA expression under hypoxic condition at 1 uM after 24 hrs by RT-PCR analysis. The data set is classed as cell-based. Conditions: HEK-293T. The gist of the method: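 HEK-293T cells given 1 μM compound under hypoxia for 24 h, with a normoxic control. VEGF mRNA measured by real-time PCR on 10-fold diluted cDNA with gene-specific primers. Cycling: 50 °C 2 min, 95 °C 10 min, then 40 cycles of 95 °C 15 s and 60 °C 1 min. Mean CT normalized to β-actin.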

Calls of active or inactive are those of the source. The rule behind the calls is not given here. Some results are limits rather than exact numbers.

Hypoxia-inducible factor 1-alpha (Homo sapiens), sequence (Q16665 whole entry, looked up): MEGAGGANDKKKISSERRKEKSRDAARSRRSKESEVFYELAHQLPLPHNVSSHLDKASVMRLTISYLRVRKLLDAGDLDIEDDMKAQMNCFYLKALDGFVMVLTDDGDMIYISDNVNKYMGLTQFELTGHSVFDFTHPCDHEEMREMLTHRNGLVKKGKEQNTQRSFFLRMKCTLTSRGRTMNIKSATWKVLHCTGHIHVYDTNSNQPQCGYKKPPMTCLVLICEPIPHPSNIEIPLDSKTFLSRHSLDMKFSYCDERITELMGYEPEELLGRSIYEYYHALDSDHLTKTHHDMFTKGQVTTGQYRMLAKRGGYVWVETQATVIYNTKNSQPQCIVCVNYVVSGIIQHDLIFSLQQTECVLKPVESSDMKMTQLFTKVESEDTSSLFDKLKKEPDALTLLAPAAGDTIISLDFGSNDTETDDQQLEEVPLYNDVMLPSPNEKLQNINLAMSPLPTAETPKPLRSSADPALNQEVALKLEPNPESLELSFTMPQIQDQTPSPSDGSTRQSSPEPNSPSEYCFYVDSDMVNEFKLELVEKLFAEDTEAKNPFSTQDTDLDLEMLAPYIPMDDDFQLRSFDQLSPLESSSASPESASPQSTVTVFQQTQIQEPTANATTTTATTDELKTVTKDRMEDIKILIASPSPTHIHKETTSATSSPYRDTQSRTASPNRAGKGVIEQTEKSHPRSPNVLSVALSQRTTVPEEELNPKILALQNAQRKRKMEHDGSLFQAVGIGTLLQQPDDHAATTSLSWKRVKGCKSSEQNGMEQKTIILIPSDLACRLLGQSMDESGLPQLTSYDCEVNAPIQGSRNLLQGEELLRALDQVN
Aryl hydrocarbon receptor nuclear translocator (Homo sapiens), sequence (P27540 whole entry): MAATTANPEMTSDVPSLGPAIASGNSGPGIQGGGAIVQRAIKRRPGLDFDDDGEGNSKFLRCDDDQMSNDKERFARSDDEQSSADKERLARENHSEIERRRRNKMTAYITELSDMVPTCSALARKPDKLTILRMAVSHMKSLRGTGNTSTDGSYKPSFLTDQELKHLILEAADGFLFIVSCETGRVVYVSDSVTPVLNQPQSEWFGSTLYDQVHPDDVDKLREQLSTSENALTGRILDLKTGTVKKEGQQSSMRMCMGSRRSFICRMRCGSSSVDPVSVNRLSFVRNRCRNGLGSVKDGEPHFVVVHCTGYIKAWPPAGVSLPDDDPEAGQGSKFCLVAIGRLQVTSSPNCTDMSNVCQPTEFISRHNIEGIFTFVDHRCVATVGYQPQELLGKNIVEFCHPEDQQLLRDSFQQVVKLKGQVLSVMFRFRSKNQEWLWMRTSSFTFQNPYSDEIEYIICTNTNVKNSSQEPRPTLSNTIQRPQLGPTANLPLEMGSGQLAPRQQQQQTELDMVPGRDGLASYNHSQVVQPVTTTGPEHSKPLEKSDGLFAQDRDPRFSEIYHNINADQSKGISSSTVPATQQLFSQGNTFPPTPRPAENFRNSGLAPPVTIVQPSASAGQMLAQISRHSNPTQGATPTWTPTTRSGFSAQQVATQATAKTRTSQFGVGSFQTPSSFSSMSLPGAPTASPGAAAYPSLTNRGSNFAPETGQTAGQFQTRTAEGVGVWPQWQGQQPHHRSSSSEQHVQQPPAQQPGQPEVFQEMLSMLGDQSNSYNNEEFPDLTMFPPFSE

As to `COc1ccc([C@@H](OC)[C@@H](C)Oc2ccc([C@H]3O[C@H](c4ccc(O[C@H](C)[C@H](OC)c5ccc(OC)c(OC)c5)c(OC)c4)[C@H](C)[C@H]3C)cc2OC)cc1OC`, in data set [1], the viability at 24 h, 10 µM is over 80%. Further, the inhibition in data set [2] worked out at 102%. The IC50 in data set [3] stood at 0.43 µM.

With `COc1ccc([C@@H](O)COc2ccc([C@H]3O[C@H](c4ccc(OC[C@H](O)c5ccc(OC)c(OC)c5)c(OC)c4)[C@H](C)[C@H]3C)cc2OC)cc1OC`, in data set [1], the viability at 24 h, 10 µM was over 80%. The inhibition in data set [2] was 94%. Besides, the IC50 in data set [3] was 0.38 µM.

With `COc1ccc(C(=O)COc2ccc([C@H]3O[C@H](c4ccc(OCC(=O)c5ccc(OC)c(OC)c5)c(OC)c4)[C@H](C)[C@H]3C)cc2OC)cc1OC`, the inhibition result in data set [4], in data set [6] and in data set [7] was “Active” each time. For the same molecule, the viability at 24 h, 10 µM in data set [1] is over 80%. For the same molecule, the inhibition result in data set [5] is “inactive”. The inhibition in data set [2] came to 93%. Also, the IC50 in data set [3] is 0.35 µM.

Consider `COc1ccc(C(=O)COc2cc(C(=O)[C@@H](C)Oc3ccc([C@H]4O[C@H](c5ccc(O[C@H](C)C(=O)c6ccc(OC)c(OCC(=O)c7ccc(OC)c(OC)c7)c6)c(OC)c5)[C@H](C)[C@H]4C)cc3OC)ccc2OC)cc1OC`, for which the viability at 24 h, 10 µM in data set [1] is over 80%. For the same molecule, the inhibition in data set [2] came to 36%.

Consider `COc1ccc([C@H](COc2ccc([C@H]3O[C@H](c4ccc(OC[C@H](OC)c5ccc(OC)c(OC)c5)c(OC)c4)[C@H](C)[C@H]3C)cc2OC)OC)cc1OC`, for which, in data set [1], the viability at 24 h, 10 µM was over 80%. In addition, the inhibition in data set [2] came to 87%. Also, the IC50 in data set [3] came to 1.93 µM.

With `COc1ccc([C@@H](O)[C@@H](C)Oc2ccc([C@H]3O[C@H](c4ccc(OC)c(OC)c4)[C@H](C)[C@H]3C)cc2OC)cc1OC`, the inhibition entry in data set [4], in data set [6] and in data set [7] was “Active” each time. Further, the viability at 24 h, 10 µM in data set [1] was over 80%. Moreover, the inhibition result in data set [5] was “inactive”. In data set [2], the inhibition is 113%. In addition, the IC50 in data set [3] came out at 0.32 µM.

As for `COc1cc([C@H]2O[C@H](c3ccc(O[C@H](C)C(=O)c4ccccc4)c(OC)c3)[C@H](C)[C@H]2C)ccc1O[C@H](C)C(=O)c1ccccc1`, the inhibition result in data set [4], in data set [6] and in data set [7] was “Active” in each case. Further, the viability at 24 h, 10 µM in data set [1] was over 80%. Further, the inhibition entry in data set [5] is “inactive”. The inhibition in data set [2] was 101%. The molecule further came in with a half-maximal inhibitory concentration (IC50) in data set [3] of 0.69 µM.

On to `COc1cc([C@H]2O[C@H](c3ccc(O[C@H](C)[C@H](O)c4ccccc4)c(OC)c3)[C@H](C)[C@H]2C)ccc1O[C@H](C)[C@H](O)c1ccccc1`, for which the viability at 24 h, 10 µM in data set [1] was over 80%. In addition, the inhibition in data set [2] came to 79%. The molecule further registered an IC50 in data set [3] of 0.59 µM.

Consider `COc1ccc(C(=O)[C@@H](C)Oc2ccc([C@H]3O[C@H](c4ccc(OC)c(OC)c4)[C@H](C)[C@H]3C)cc2OC)cc1OC`, for which, in data set [1], the viability at 24 h, 10 µM was over 80%. Further, the inhibition in data set [2] was 82%. Moreover, the IC50 in data set [3] is 3.7 µM.

Turning to `COc1ccc(CCOc2ccc([C@H]3O[C@H](c4ccc(OCCc5ccc(OC)c(OC)c5)c(OC)c4)[C@H](C)[C@H]3C)cc2OC)cc1OC`, the viability at 24 h, 10 µM in data set [1] was over 80%. Besides, the inhibition in data set [2] came out at 64%. Besides, in data set [3], the IC50 came out at 1.44 µM.

On to `COc1ccc(C(=O)[C@@H](C)Oc2ccc([C@H]3O[C@H](c4ccc(O[C@H](C)C(=O)c5ccc(OC)c(O)c5)c(OC)c4)[C@H](C)[C@H]3C)cc2OC)cc1O`, for which the viability at 24 h, 10 µM in data set [1] was over 80%. Also, in data set [2], the inhibition amounted to 78%. Further, the IC50 in data set [3] was determined as 2.11 µM.

In the case of `COc1ccc(C(=O)[C@@H](C)Oc2ccc([C@H]3O[C@H](c4ccc(O[C@H](C)C(=O)c5ccc(OC)c(OC)c5)c(OC)c4)[C@H](C)[C@H]3C)cc2OC)cc1OC`, in data set [1], the viability at 24 h, 10 µM was over 80%. For the same molecule, the inhibition in data set [2] was 114%. The IC50 in data set [3] stood at 0.91 µM.

The inhibition is the drop in the measured response relative to a control, in per cent. As usually defined, the IC50 is the concentration that inhibits the measured activity by half.
